According to PMC12746516 (Clinical Pharmacology and Therapeutics, 2025):

Assays:
human BSEP = human BSEP (Homo sapiens, UniProt O95342); assay: BSEP inhibition, taurocholate uptake in HEK293 human BSEP vesicles; assay type: biochemical
HepG2 cells [1] = assay: Cellular respiration assay; assay type: cell-based; settings: HepG2, 1-hour incubation; for decrease in OCR within predicted physiological range (in words): plasma Cmax to liver Cmax
Summary of the method: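 HepG2 cells incubated 1 h with test compound (parent compounds or metabolites), then run on a Seahorse XFe96 per the Mito Stress Test Kit protocol. Baseline oxygen consumption rate is expressed as fold change versus 0.2% DMSO vehicle. The physiological range spans predicted plasma Cmax to predicted liver Cmax, from a PBPK model using the liver:blood Kp.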

HepG2 cells [2] = assay: Oxidative stress assay; assay type: cell-based; settings: HepG2, 24-hour incubation; for concentrations with significant increases in ROS: DHE fluorescence vs 0.2% DMSO
Summary of the method: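 Intracellular ROS were read by dihydroethidium fluorescence and expressed as fold change versus 0.2% DMSO vehicle, with troglitazone as positive control. Nominal concentrations covered each compound's predicted plasma and liver Cmax (PBPK). Reported values come from the 24-hour exposure; a 1-hour exposure was also run. Plotted with standard deviation; significance by Kruskal–Wallis test.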

liver GSH = settings: mice, intravenous, after a toxic dose of acetaminophen; cited from earlier work
GSH in the liver = settings: rats, intravenous administration; cited from earlier work

Sequence of human BSEP (O95342 whole entry): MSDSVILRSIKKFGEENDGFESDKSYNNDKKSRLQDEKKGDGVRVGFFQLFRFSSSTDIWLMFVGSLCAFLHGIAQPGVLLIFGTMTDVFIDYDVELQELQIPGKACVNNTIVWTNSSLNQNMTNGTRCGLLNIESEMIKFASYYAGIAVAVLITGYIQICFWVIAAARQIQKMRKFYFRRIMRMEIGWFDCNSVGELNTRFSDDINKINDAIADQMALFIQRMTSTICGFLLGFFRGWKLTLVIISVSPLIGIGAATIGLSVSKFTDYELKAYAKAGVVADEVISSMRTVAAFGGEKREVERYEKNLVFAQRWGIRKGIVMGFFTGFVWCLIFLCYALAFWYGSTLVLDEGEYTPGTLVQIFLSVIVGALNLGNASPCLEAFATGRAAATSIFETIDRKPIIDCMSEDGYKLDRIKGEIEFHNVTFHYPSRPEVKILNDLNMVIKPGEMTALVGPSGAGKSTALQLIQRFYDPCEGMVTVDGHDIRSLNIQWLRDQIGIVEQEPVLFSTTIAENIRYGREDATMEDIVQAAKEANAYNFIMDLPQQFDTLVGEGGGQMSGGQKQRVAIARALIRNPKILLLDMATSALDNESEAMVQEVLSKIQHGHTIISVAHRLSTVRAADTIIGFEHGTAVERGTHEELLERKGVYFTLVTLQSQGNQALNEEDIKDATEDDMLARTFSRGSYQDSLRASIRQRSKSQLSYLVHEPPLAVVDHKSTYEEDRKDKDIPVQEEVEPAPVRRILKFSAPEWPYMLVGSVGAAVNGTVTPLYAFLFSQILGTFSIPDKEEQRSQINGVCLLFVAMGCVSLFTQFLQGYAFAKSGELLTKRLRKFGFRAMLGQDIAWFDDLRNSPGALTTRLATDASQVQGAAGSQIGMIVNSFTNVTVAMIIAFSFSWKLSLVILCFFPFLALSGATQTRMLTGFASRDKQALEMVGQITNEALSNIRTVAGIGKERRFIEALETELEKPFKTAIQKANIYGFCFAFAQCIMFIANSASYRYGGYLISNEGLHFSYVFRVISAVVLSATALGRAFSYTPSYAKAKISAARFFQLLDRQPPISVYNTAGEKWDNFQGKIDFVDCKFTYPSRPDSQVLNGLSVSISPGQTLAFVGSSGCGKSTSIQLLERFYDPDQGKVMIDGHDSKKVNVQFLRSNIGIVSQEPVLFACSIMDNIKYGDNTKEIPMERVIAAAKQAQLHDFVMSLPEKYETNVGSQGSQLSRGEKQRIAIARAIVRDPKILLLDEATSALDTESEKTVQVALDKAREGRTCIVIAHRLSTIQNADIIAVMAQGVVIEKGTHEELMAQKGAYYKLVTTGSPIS

CC(C)(CO)c1cc2cc(NC(=O)C3(c4ccc5c(c4)OC(F)(F)O5)CC3)c(F)cc2n1C[C@@H](O)CO [Tezacaftor, tezacaftor]
IC50 (human BSEP): > 100 µM
decrease in OCR within predicted physiological range (in words) (HepG2 cells [1]): did not induce a notable decrease in OCR

[2H]C([2H])([2H])C(c1cc(C(C)(C)C)c(NC(=O)c2c[nH]c3ccccc3c2=O)cc1O)(C([2H])([2H])[2H])C([2H])([2H])[2H] [Deutivacaftor, deutivacaftor]
decrease in OCR at 10 μM (HepG2 cells [1]): ~ 50%
magnitude of ROS increase compared with another compound (in words) (HepG2 cells [2]): nearly identical levels of ROS increases at the same concentrations as ivacaftor

CC(C)(C)c1cc(C(C)(C)C)c(NC(=O)c2c[nH]c3ccccc3c2=O)cc1O [Ivacaftor, ivacaftor]
IC50 (human BSEP): > 100 µM
decrease in OCR at 10 μM (HepG2 cells [1]): ~ 50%
decrease in OCR within predicted physiological range (in words) (HepG2 cells [1]): induced the most prominent decrease in OCR
magnitude of ROS increase compared with another compound (in words) (HepG2 cells [2]): matched or surpassed that of the positive control, troglitazone

CC(=O)N[C@@H](CS)C(=O)O [NAC, n‐acetyl cysteine]
recovery of liver GSH compared with untreated values (liver GSH): 75%
recovery of mitochondrial GSH compared with untreated values (liver GSH): 45%
increase in levels of GSH in the liver (GSH in the liver): 50%

CC(C)(C)c1cc(C(C)(C)CO)c(O)cc1NC(=O)c1c[nH]c2ccccc2c1=O [M1 ivacaftor]
decrease in OCR within predicted physiological range (in words) (HepG2 cells [1]): did not induce any notable decrease
concentrations with significant increases in ROS (HepG2 cells [2]): 100 µM

Cc1nn(C)cc1S(=O)(=O)NC(=O)c1ccc(-n2ccc(OCC(C)(C)C(F)(F)F)n2)nc1N1C[C@@H](C)CC1(C)C [Elexacaftor, elexacaftor]
IC50 (human BSEP): 37.1 µM
decrease in OCR within predicted physiological range (in words) (HepG2 cells [1]): induced a decrease in OCR
concentrations with significant increases in ROS (HepG2 cells [2]): 40 µM
